Sampled rows, rich in hits. Any-hit rate of the full collection: about 3.2%.
MEKK2 mut-MEK5 – MEK5 binding signal on mutant MEKK2 PB1, primary screen, biochemical, multiplex bead flow cytometry, Alexa488-MEK5 | Alexa488-MEK5 binding to MEKK2 mutant | percent response, % at 10 µM | 290,000 compounds, 0.35% hits; in the data active = percent response above about 24%, passing the limit was not always enough
MEKK2 WT-MEK5 – modulators of MEK5 binding to wildtype MEKK2, primary screen, biochemical, multiplex bead flow cytometry, Alexa488-MEK5. Mitogen-activated protein kinase kinase kinase 2 (Homo sapiens), Q9Y2U5. Alexa488-MEK5 binding to MEKK2 WT; actives lie on both sides. binding response (% of control), % at 10 µM. 290,000 compounds, 1.1% hits. AID 1531, 2009; in the data active = binding response below about 67% or above about 130%; inconclusive = no clear call, values can overlap the other calls; inactive = in between
UBC13 polyUb – UBC13 polyubiquitin chain formation inhibitors, primary screen, biochemical, TR-FRET, uHTS | AID 485273, 2010 | 330,000 compounds, 0.47% hits | inhibition, % at 20 µM | Ubiquitin-conjugating enzyme E2 N (Homo sapiens), P61088; in the data active = inhibition above about 45%, passing the limit was not always enough; inconclusive = no clear call, values can overlap the other calls
Apaf-1 inh – inhibitors of human Apaf-1 apoptosome, primary screen, biochemical, DEVD-Rh110 fluorescence, uHTS | Apoptotic protease-activating factor 1 (Homo sapiens), O14727 | reconstituted apoptosome caspase-3 activity | inhibition, % at 20 µM | 330,000 compounds, 0.71% hits; active = inhibition of at least 40% at 20 µM
Target sequence (O14727 whole entry, looked up): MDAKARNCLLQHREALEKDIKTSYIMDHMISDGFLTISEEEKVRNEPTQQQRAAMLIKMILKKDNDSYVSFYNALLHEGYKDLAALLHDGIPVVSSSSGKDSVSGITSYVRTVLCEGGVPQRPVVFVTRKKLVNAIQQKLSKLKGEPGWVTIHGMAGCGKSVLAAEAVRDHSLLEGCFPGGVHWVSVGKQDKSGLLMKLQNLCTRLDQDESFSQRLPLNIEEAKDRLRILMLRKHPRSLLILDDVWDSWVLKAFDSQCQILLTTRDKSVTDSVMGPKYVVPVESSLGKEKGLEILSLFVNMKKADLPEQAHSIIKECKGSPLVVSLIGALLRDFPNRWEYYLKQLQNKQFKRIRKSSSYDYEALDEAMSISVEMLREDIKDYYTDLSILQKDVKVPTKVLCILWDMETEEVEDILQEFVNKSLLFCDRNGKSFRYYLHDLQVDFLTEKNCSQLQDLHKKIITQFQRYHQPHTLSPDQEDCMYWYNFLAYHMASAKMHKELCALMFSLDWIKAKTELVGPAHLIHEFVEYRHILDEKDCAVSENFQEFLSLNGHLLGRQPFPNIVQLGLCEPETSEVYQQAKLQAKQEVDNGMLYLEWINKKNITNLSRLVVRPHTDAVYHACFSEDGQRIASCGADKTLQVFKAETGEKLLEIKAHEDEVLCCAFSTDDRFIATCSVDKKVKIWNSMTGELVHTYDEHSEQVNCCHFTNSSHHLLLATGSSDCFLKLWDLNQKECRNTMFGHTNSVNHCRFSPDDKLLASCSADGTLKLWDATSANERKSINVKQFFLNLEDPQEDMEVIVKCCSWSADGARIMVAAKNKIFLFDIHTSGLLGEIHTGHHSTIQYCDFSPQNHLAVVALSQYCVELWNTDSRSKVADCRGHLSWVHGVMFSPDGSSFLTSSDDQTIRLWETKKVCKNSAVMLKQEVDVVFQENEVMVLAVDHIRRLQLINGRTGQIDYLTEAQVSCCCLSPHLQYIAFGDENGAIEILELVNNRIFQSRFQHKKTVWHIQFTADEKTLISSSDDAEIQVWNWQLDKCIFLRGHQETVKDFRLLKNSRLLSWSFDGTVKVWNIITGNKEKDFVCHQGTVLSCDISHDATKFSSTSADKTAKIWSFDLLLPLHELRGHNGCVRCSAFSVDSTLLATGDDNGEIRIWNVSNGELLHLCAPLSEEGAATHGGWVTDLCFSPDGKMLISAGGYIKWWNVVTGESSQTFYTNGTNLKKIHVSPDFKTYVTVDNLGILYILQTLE
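Assay system: Apoptosome proteins | Medium: pH 7.5 Hepes buffer with CHAPS, BSA, DTT | Also added: Cytochrome c and DEVD-Rh110 substrate | Times: 30 min plus 50 min, RT | Detection: Rhodamine 110 fluorescence at Ex 480/Em 540 nm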
Pemphigus Ab inh – inhibitors of pemphigus antibody binding to DSG3, primary screen, biochemical, bead-based, flow cytometry, scFv-GFP. Desmoglein-3 (Homo sapiens), P32926. DSG3-coupled beads, scFv-anti-DSG3-GFP binding; stronger effect = lower value. binding (percent of control), % at 10 µM. 310,000 compounds, 0.48% hits. AID 588358, 2011;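 active = binding more than 3 SD below its plate's average and above zero; inconclusive = below that plate limit but binding exactly zero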
MEKK3 PB1 HTS – modulators of MEKK3-MEK5 PB1 binding, primary screen, biochemical, wildtype MEKK3, multiplex bead flow cytometry, Alexa488-MEK5. Mitogen-activated protein kinase kinase kinase 3 (Homo sapiens), Q99759. 290,000 compounds, 1.4% hits. bead-based flow cytometry, Alexa488-MEK5 binding to MEKK3; actives lie on both sides; 0 = blocked by unlabeled MEK5, 100 = vehicle. binding response (% of control), % at 10 µM;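 active = binding response more than 3 SD above or below the average of its plate-row segment, actives on both sides; inconclusive = wells at one plate position flagged as instrument error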;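 also: Alexa488 bead fluorescence after subtracting the streptavidin-only scavenger bead signal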
MEKK2wt confirm – modulators of MEK5 binding to wildtype MEKK2, confirmation, biochemical, single concentration, multiplex bead flow cytometry; 5,900 compounds, 2.4% hits; Alexa488-MEK5 binding to MEKK2 WT; actives lie on both sides; shares compounds with MEKK3 PB1 HTS; AID 1892, 2009; binding response (% of control), % at 10 µM; in the data active = binding response below about 16% or above about 210%; inactive = in between
MEKK2mut-MEK5 – mutant MEKK2 PB1-MEK5 binding signal retest – biochemical, single concentration, multiplex bead flow cytometry, confirmation; shares compounds with MEKK3 PB1 HTS; Alexa488-MEK5 binding to MEKK2 mutant; percent response, % at 10 µM; 5,900 compounds, 2% hits; AID 1893, 2009; in the data active = percent response mostly above about 71%, no sharp cut-off; inactive = mostly below about 38%;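 also: higher means compound restores mutant binding toward wildtype level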
MEKK3-MEK5 inh – MEKK3 wild-type PB1 binding to MEK5, inhibitors, confirmation, biochemical, bead multiplex flow cytometry, single concentration, wildtype | AID 1894, 2009 | Alexa488-MEK5 binding to MEKK3; stronger effect = lower value | shares compounds with MEKK3 PB1 HTS | binding response (% of control), % at 10 µM | 5,900 compounds, 1.8% hits;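 active = binding response below 72% of control, or above a set upper limit, though filed actives all read lower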
Large screens that a line does not name were inactive (follow-up assays come after a bar, where shown); ! = not confirmed by another sample; [ ] = remark or other dose.

O=C(c1ccc(Cl)cc1)[C@@H]1[C@@H]2C(=O)N(c3cccc4ccccc34)C(=O)[C@@H]2C2c3ccccc3C=NN21 (stereo partly drawn)	MEKK3 PB1 HTS 153 | MEKK2wt confirm inactive | MEKK2mut-MEK5 inactive | MEKK3-MEK5 inh inactive
C[C@H]1CCCCO[C@@H](CN(C)C(=O)NC2CCCCC2)[C@@H](C)CN([C@@H](C)CO)C(=O)c2cc(NC(=O)Cc3ccccc3)ccc2O1	none (no result: MEKK2 mut-MEK5, MEKK2 WT-MEK5, UBC13 polyUb, Apaf-1 inh, MEKK3 PB1 HTS)
COc1cccc(C(=O)N2CCN(C(=O)c3ccc(-c4ccccc4)cc3)CC2)c1OC	none
N#C/C(=C\c1cc2ccccc2nc1N1CCOCC1)C(=O)Nc1ccc(N2CCOCC2)cc1	MEKK3 PB1 HTS 146 | MEKK2wt confirm inactive | MEKK2mut-MEK5 inactive | MEKK3-MEK5 inh inactive
O=C(CN1CCCCCC1)Nc1nc2ccccc2s1	none (no result: MEKK2 mut-MEK5, MEKK2 WT-MEK5, UBC13 polyUb, Apaf-1 inh, MEKK3 PB1 HTS)
Brc1cc2c(cc1C1Nc3ccccc3C3C=CCC31)OCO2 (stereo not drawn)	MEKK3 PB1 HTS 67[inhibitor] | MEKK2wt confirm inactive | MEKK2mut-MEK5 inactive | MEKK3-MEK5 inh inactive
Clc1ccccc1OCCn1nnc2ccccc21	none
COCCCNCC(O)COc1cccc2[nH]c(C)cc12 (stereo not drawn)	none
CCCCCn1c(=O)[nH]c2cc(C(=O)O)ccc2c1=O	none
COc1ccc(N(CC(=O)N2CCN(c3ccc(F)cc3)CC2)S(=O)(=O)c2c(C)n[nH]c2C)cc1	MEKK3 PB1 HTS 128 | MEKK2wt confirm inactive | MEKK2mut-MEK5 inactive | MEKK3-MEK5 inh inactive
O=C(NC(N1CCCCCC1)C(Cl)(Cl)Cl)c1ccccc1Cl (stereo not drawn)	none
CN(C)CCCNc1nc(-c2ccc(Cl)cc2)nc2ccccc12	MEKK2 WT-MEK5 141 | MEKK2wt confirm inactive | MEKK2mut-MEK5 inactive | MEKK3-MEK5 inh inactive
CCCCC1=CC2=C(c3ccco3)C(=O)C(C)(OC(=O)c3ccc(OC)cc3)C(=O)C2=CN1C(CO)CO (stereo not drawn)	MEKK2 WT-MEK5 144.0 | MEKK2wt confirm inactive | MEKK2mut-MEK5 inactive | MEKK3-MEK5 inh inactive
COCC(C)NCc1cccc2ccccc12 (stereo not drawn)	none
CC1CCCC(NC(=O)COC(=O)c2sc3ccccc3c2Cl)C1C (stereo not drawn)	MEKK3 PB1 HTS 135 | MEKK2wt confirm inactive | MEKK2mut-MEK5 inactive | MEKK3-MEK5 inh inactive
c1ccc(Cn2nnc3c(NCC4CCCO4)ncnc32)cc1 (stereo not drawn)	MEKK3 PB1 HTS 61[inhibitor] | MEKK2wt confirm inactive | MEKK2mut-MEK5 inactive | MEKK3-MEK5 inh inactive
CNC(=O)/C=C/c1cccc(C(F)(F)F)c1	MEKK3 PB1 HTS 73[inhibitor] | MEKK2wt confirm inactive | MEKK2mut-MEK5 inactive | MEKK3-MEK5 inh inactive
CCc1nc(NCC2CC2)c2nnn(Cc3ccccc3)c2n1	none (no result: MEKK2 mut-MEK5, MEKK2 WT-MEK5, UBC13 polyUb, Apaf-1 inh, MEKK3 PB1 HTS)
CCN(CC)CC#CCC(O)(c1ccccc1)C1CCCC1 (stereo not drawn)	MEKK2 WT-MEK5 46[inhibitor] | MEKK2wt confirm inactive | MEKK2mut-MEK5 inactive | MEKK3-MEK5 inh inactive
COC(=O)N/N=C/c1cn(CCOc2ccccc2)c2ccccc12	MEKK2 WT-MEK5 -17[inhibitor], MEKK3 PB1 HTS -1.0[inhibitor] | MEKK2wt confirm inactive | MEKK2mut-MEK5 inactive | MEKK3-MEK5 inh inactive
CCCN(CCC)CC(O)Cn1cc(/C=C/C(=O)c2ccccc2)c2ccccc21 (stereo not drawn)	MEKK2 WT-MEK5 154 (no result: UBC13 polyUb, Apaf-1 inh, Pemphigus Ab inh) | MEKK2wt confirm inactive | MEKK2mut-MEK5 inactive | MEKK3-MEK5 inh inactive
Cc1nnc(N2CCOCC2)c2nn(-c3ccccc3)c(C)c12	none
CSCCC(NC(=O)COc1ccccc1)C(=O)N1CCCCCC1 (stereo not drawn)	none (no result: MEKK2 mut-MEK5, MEKK2 WT-MEK5, MEKK3 PB1 HTS)
COC(=O)/C(N=Nc1c(C)n(C)n(-c2ccccc2)c1=O)=C(\C)O	MEKK3 PB1 HTS 142 | MEKK2wt confirm inactive | MEKK2mut-MEK5 inactive | MEKK3-MEK5 inh inactive
COc1ccc(/C=C2\N=C(C)N(c3ccc4ccccc4c3)C2=O)cc1OC	MEKK3 PB1 HTS 208.0 | MEKK2wt confirm inactive | MEKK2mut-MEK5 inactive | MEKK3-MEK5 inh inactive
CC(O)CCc1nc2ccc(C(=O)O)cc2[nH]1 (stereo not drawn)	none (no result: MEKK2 mut-MEK5, MEKK2 WT-MEK5, MEKK3 PB1 HTS)
O=C1/C(=C\c2ccco2)SC(=S)N1C1CCCCC1	none (no result: Pemphigus Ab inh)
COc1cccc(NC(=S)N(CCCN2CCCC2)Cc2cccn2Cc2ccc(Cl)cc2)c1	MEKK2 mut-MEK5 55.0, MEKK2 WT-MEK5 177.0 | MEKK2wt confirm inactive | MEKK2mut-MEK5 inactive | MEKK3-MEK5 inh inactive
COc1ccc(/C(N)=N/OC(=O)Cc2cccs2)cc1OC	MEKK3 PB1 HTS 150.0 | MEKK2wt confirm inactive | MEKK2mut-MEK5 inactive | MEKK3-MEK5 inh inactive
COc1ccccc1N1CCN(CC(O)COc2cccc3ccccc23)CC1 (stereo not drawn)	MEKK3 PB1 HTS 75.0![inhibitor] | MEKK2wt confirm inactive | MEKK2mut-MEK5 inactive | MEKK3-MEK5 inh inactive
COc1cccc(OC)c1-c1nn2c(-c3ccco3)nnc2s1	MEKK3 PB1 HTS 129 | MEKK2wt confirm inactive | MEKK2mut-MEK5 inactive | MEKK3-MEK5 inh inactive
CCc1ccc2c(c1)C(c1ccc(N3CCOCC3)cc1)=NNC(c1ccncc1)=N2	MEKK3 PB1 HTS 148 | MEKK2wt confirm inactive | MEKK2mut-MEK5 inactive | MEKK3-MEK5 inh inactive
O=C(NC(=S)NCCC1=CCCCC1)c1cncc(Br)c1	MEKK3 PB1 HTS 152 | MEKK2wt confirm inactive | MEKK2mut-MEK5 inactive | MEKK3-MEK5 inh inactive
Brc1ccc(-c2nc3ncccn3c2NC2CCCCC2)o1	MEKK3 PB1 HTS 129 | MEKK2wt confirm inactive | MEKK2mut-MEK5 inactive | MEKK3-MEK5 inh inactive
COc1cccc(N2CC(C(=O)Nc3c(C(N)=O)oc4ccccc34)CC2=O)c1 (stereo not drawn)	none (no result: MEKK2 mut-MEK5, MEKK2 WT-MEK5, MEKK3 PB1 HTS)
O=C(Nc1cccc(Cl)c1)Nc1cc(S(=O)(=O)N2CCCCC2)ccc1Cl	MEKK2 mut-MEK5 78.0 | MEKK2wt confirm inactive | MEKK2mut-MEK5 inactive | MEKK3-MEK5 inh inactive
CSc1ncccc1C(=O)OCC(=O)N(C)Cc1ccc(C)cc1	none (no result: MEKK2 mut-MEK5, MEKK2 WT-MEK5, UBC13 polyUb, Apaf-1 inh, MEKK3 PB1 HTS)

Bioassay records (PubChem BioAssay)
